Test results: ChEMBL document CHEMBL3612009, “Synthesis and structure-activity relationship study of a new series of antiparasitic aryloxyl thiosemicarbazones inhibiting Trypanosoma cruzi cruzain” (Eur J Med Chem, 2015)

Legend:
[1] = Cytotoxicity against BALB/c mouse splenocytes assessed as maximum non-toxic concentration by measuring [3H]-thymidine incorporation after 24 hrs by liquid scintillation counting; format: cell-based, Splenocyte
Method in brief: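 BALB/c splenocytes, 5 x 10^6 cells/well, given compounds at 1.23, 3.7, 33.33 and 100 µg/mL, 1% DMSO final, triplicate; 24 h at 37 °C, 5% CO2. Then 1.0 µCi [3H]-thymidine added; cells harvested and counted by liquid scintillation. Highest non-cytotoxic concentration taken from % incorporation.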

Trypanosoma cruzi [2] = assay: Antiparasitic activity against trypomastigotes of Trypanosoma cruzi Y assessed as reduction of parasite count after 24 hrs; format: functional
[3] = Cytotoxicity against mouse L929 cells assessed as cell viability after 96 hrs by alamarBlue assay; format: cell-based
Method in brief: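 Uninfected L-929 cells at the same cell number and timing as the beta-galactosidase assay; increasing concentrations starting at the T. cruzi IC50, quadruplicate. After 96 h, alamarBlue added; absorbance at 570 and 600 nm read 6 h later. Viability as % reduction versus untreated; CC50 by linear interpolation.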

Trypanosoma cruzi [4] = assay: Antitrypanosomal activity against amastigote and trypomastigote forms of Trypanosoma cruzi Tulahuen expressing beta-galactosidase gene infected in mouse L-929 cells assessed as inhibition of parasite growth after 7 days by colorimetric betagalactosidase assay; format: functional, organism-based; conditions: L929, 168 h
Trypanosoma cruzi [5] = assay: Antitrypanosomal activity against amastigote and trypomastigote forms of Trypanosoma cruzi Tulahuen expressing beta-galactosidase gene infected in mouse L-929 cells assessed as inhibition of parasite growth at 100 uM after 7 days by colorimetric betagalactosidase assay; format: functional; conditions: L929, 168 h
[6] = Selectivity index, ratio of CC50 for mouse L929 cells to IC50 for amastigote and trypomastigote forms of Trypanosoma cruzi Tulahuen; format: functional
Method in brief: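 SI = CC50 in uninfected L-929 fibroblasts (alamarBlue, 96 h) divided by IC50 against intracellular amastigote/trypomastigote forms (beta-galactosidase assay, 7 days).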

Trypanosoma cruzi [7] = assay: Antiparasitic activity against epimastigotes of Trypanosoma cruzi Dm28c assessed as reduction of parasite count after 5 days; format: functional; conditions: 120 h
[8] = target: Cruzipain (Trypanosoma cruzi) (UniProt P25779); assay: Inhibition of Trypanosoma cruzi catalytic activity of cruzain using Z-FR-AMC as substrate at 50 uM after 10 mins by fluorescence assay
Cruzipain = Cruzipain (Trypanosoma cruzi, UniProt P25779); assay: Inhibition of Trypanosoma cruzi catalytic activity of cruzain using Z-FR-AMC as substrate after 10 mins by fluorescence assay
Trypanosoma cruzi [9] = assay: Antiparasitic activity against trypomastigotes of Trypanosoma cruzi Y assessed as induction of parasite death at 0.5 uM after 24 hrs using propidium iodide staining after 24 hrs by flow cytometry analysis; format: functional
Method in brief: (§1)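 Y strain trypomastigotes (4x10^5) in RPMI-1640 with 10% FBS, exposed to test agent for 24 h at 37 °C, 5% CO2; then stained with propidium iodide and analysed by flow cytometry, at least 10,000 events. Read-out is % PI-positive cells versus untreated parasites; Triton X-100 as positive control. Two independent experiments, each concentration in duplicate.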

Trypanosoma cruzi [10] = assay: Antiparasitic activity against trypomastigotes of Trypanosoma cruzi Y assessed as induction of parasite death at 5 uM after 24 hrs using propidium iodide staining after 24 hrs by flow cytometry analysis; format: functional; method in brief: as §1

Chain of Cruzipain (P25779 whole entry): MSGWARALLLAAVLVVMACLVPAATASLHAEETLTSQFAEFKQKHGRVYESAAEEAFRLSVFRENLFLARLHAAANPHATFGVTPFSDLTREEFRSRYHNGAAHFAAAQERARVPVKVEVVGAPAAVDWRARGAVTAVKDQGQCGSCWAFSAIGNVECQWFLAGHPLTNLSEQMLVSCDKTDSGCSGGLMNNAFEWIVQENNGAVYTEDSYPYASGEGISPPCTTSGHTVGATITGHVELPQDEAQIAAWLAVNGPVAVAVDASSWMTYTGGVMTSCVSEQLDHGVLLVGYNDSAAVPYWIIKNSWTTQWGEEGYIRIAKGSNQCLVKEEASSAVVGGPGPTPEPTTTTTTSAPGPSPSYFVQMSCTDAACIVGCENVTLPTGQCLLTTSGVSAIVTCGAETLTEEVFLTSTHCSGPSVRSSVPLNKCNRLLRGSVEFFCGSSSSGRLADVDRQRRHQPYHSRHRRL
Chain of Cruzipain (Trypanosoma cruzi) (P25779 123-467 limits assumed): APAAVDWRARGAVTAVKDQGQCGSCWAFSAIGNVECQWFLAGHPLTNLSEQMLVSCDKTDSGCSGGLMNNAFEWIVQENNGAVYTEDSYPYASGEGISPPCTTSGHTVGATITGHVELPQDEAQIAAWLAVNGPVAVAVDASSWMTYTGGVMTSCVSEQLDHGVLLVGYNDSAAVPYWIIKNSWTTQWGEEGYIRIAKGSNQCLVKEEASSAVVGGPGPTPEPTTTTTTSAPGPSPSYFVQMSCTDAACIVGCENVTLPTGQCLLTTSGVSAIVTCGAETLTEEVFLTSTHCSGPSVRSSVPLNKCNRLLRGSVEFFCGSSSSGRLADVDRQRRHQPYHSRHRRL

Compound | IC50 (Trypanosoma cruzi [4]) [µM] | IC50 (Trypanosoma cruzi [7]) [µM] | inhibition [8] [%] | IC50 (Cruzipain) [µM] | MNTC at 24 h [1] [nM] | CC50 (Trypanosoma cruzi [2]) [µM] | CC50 at 96 h [3] [µM] | inhibition at 100 µM (Trypanosoma cruzi [5]) [%] | Ratio CC50/IC50 [6] | Activity (Trypanosoma cruzi [9]) [%] | Activity (Trypanosoma cruzi [10]) [%]
NC(=S)N/N=C(\COc1ccc2ccccc2c1)c1ccc(Br)cc1 | 13.5 | 5.3 | 72.1 | – | 2400 | 5 | > 193 | > 70 | >14.3 | – | –
Cc1ccc(/C(COc2ccc(Br)cc2)=N\NC(N)=S)cc1 | 7.9 | 3.7 | 70.9 | – | 13200 | 3.1 | 13.2 | > 70 | 1.7 | – | –
COc1ccc(/C(COc2ccc(Br)cc2)=N\NC(N)=S)cc1 | 11.9 | 3.1 | 38.7 | – | 2500 | 5 | < 25.4 | > 70 | <2.1 | – | –
COc1cccc(OC/C(=N\NC(N)=S)c2ccc(Br)cc2)c1 | 9.9 | 3.7 | 62.8 | – | 2500 | 1.2 | 50.7 | > 70 | 5.1 | – | –
CC1CS(=O)(=O)CCN1/N=C/c1ccc([N+](=O)[O-])o1 (stereo not given) [NIFURTIMOX] | – | – | – | – | – | 2.7 | – | – | – | – | –
NC(=S)N/N=C(/COc1ccc(Br)cc1)c1ccccc1 | 10.2 | 14.5 | 67.6 | – | 68600 | 2.4 | < 27.5 | > 70 | <2.7 | – | –
NC(=S)N/N=C(\COc1ccc(F)c(Cl)c1)c1ccc(Br)cc1 | 9 | 3.4 | 93.7 | 0.07 | 2400 | 1.7 | 48 | > 70 | 5.3 | 2.7 | 34
COc1ccc(/C(COc2ccc(Br)cc2)=N\NC(=S)Nc2ccccc2)cc1 | – | 10.2 | 42.8 | – | – | – | – | > 70 | – | – | –
NC(=S)N/N=C(/COc1ccc(Br)cc1)c1ccc(Cl)cc1 | 14.8 | 3.6 | 67.5 | – | 12500 | 5.3 | 25.1 | > 70 | 1.7 | – | –
NC(=S)N/N=C(\COc1cccc(-c2ccccc2)c1)c1ccc(Br)cc1 | > 182 | 4.4 | 65.4 | – | 2300 | 28.3 | – | > 70 | – | – | –
NC(=S)N/N=C(\COc1cccc2ccccc12)c1ccc(Br)cc1 | 48.3 | 3 | – | – | 2400 | 3.4 | < 96.5 | > 70 | <2 | – | –
NC(=S)N/N=C(\COc1ccc(Cl)cc1)c1ccc(Br)cc1 | 11.2 | 4.6 | 73.6 | – | < 2500 | 5.7 | < 25.1 | > 70 | <2.2 | – | –
NC(=S)N/N=C(\COc1ccc(F)cc1)c1ccc(Br)cc1 | 15.7 | 1.8 | 84 | 0.4 | 2600 | 3.1 | 52.3 | > 70 | 3.3 | – | –
NC(=S)N/N=C(/COc1ccc(Br)cc1)c1ccc(F)cc1 | 10.7 | 3.8 | 53.1 | – | 2600 | 3.6 | < 26.2 | > 70 | <2.5 | – | –
CCc1ccc(OC/C(=N\NC(N)=S)c2ccc(Br)cc2)cc1 | 6.4 | 2.1 | 75.1 | – | 2600 | 1.8 | < 25.5 | > 70 | <4 | – | –

Second part, led by results:

IC50 (Trypanosoma cruzi [4]) [µM] | IC50 (Trypanosoma cruzi [7]) [µM] | inhibition [8] [%] | IC50 (Cruzipain) [µM] | Compound | MNTC at 24 h [1] [nM] | CC50 (Trypanosoma cruzi [2]) [µM] | CC50 at 96 h [3] [µM] | inhibition at 100 µM (Trypanosoma cruzi [5]) [%] | Ratio CC50/IC50 [6] | Activity (Trypanosoma cruzi [9]) [%] | Activity (Trypanosoma cruzi [10]) [%]
– | 4.5 | 29.8 | – | CNC(=S)N/N=C(/COc1ccc(Br)cc1)c1ccc(OC)cc1 | – | 3.6 | – | > 70 | – | – | –
149 | 3.9 | 81.3 | – | NC(=S)N/N=C(\COc1cccc(Br)c1)c1ccc(Br)cc1 | 2700 | 6.2 | > 180 | > 70 | >1.2 | – | –
8.6 | 2.9 | 63.3 | – | NC(=S)N/N=C(\COc1ccc(I)cc1)c1ccc(Br)cc1 | 2100 | 2.1 | < 20.4 | > 70 | 2.4 | – | –
43.2 | 15.6 | 80.7 | – | CC(=O)Nc1ccc(OC/C(=N\NC(N)=S)c2ccc(Br)cc2)cc1 | 2400 | 3.5 | 94.9 | > 70 | 2.2 | – | –
3.3 | 3.9 | 88.9 | 0.6 | NC(=S)N/N=C(/COc1ccc(Br)cc1)c1ccc(-c2ccccc2)cc1 | 2300 | 2.1 | 22.7 | > 70 | 6.9 | – | –
25.1 | 2.2 | 51.8 | – | NC(=S)N/N=C(\COc1cccc(Cl)c1)c1ccc(Br)cc1 | 2500 | 1.6 | < 50.2 | > 70 | <2 | – | –
76.6 | 4.1 | 63.7 | – | NC(=S)N/N=C(\COc1ccc(-c2ccccc2)cc1)c1ccc(Br)cc1 | 22700 | 12.3 | 90.8 | > 70 | 1.2 | – | –
5.4 | 3 | 61.8 | – | NC(=S)N/N=C(\COc1ccccc1)c1ccc(Br)cc1 | 137000 | 6.6 | 54.9 | > 70 | 10.2 | – | –
8.9 | 1.8 | 75.8 | – | COc1ccc(OC/C(=N\NC(N)=S)c2ccc(Br)cc2)cc1 | < 2500 | 3.7 | 102 | > 70 | 11.4 | – | –
– | – | 35 | – | Fc1ccc(/C(COc2ccc(Br)cc2)=N\NC(=S)Nc2ccccc2)cc1 | – | 15.6 | – | > 70 | – | – | –
– | 15.7 | 30 | – | CNC(=S)N/N=C(/COc1ccc(Br)cc1)c1ccc(F)cc1 | – | 7.4 | – | > 70 | – | – | –
13.5 | 3.5 | 58.9 | – | NC(=S)N/N=C(\COc1ccccc1Cl)c1ccc(Br)cc1 | < 2500 | 6 | 25.1 | > 70 | 1.9 | – | –
10.8 | 4.4 | 81.8 | – | NC(=S)N/N=C(\COc1cccc(Cl)c1Cl)c1ccc(Br)cc1 | 23100 | 5.7 | 23.1 | > 70 | 2.8 | – | –
< 8.1 | 11.9 | 11.8 | – | NC(=S)N/N=C(/COc1ccc(Br)cc1)c1ccc(Br)cc1 | 22600 | 3.9 | 22.6 | > 70 | >2.8 | – | –
15.2 | 5.2 | 85.3 | – | CC(C)(C)c1ccc(OC/C(=N\NC(N)=S)c2ccc(Br)cc2)cc1 | 2400 | 2.2 | 23.8 | > 70 | 1.6 | – | –
4.8 | 7.5 | 73.6 | – | NC(=S)N/N=C(/COc1ccc(Br)cc1)c1cccc2ccccc12 | 2400 | 14.7 | 12.1 | > 70 | 2.5 | – | –
